# High-throughput results from PubChem BioAssay.
# Most compounds without a hit are left out; they make up all but 2.3% or so of the library.
# Cneo AK release – Cryptococcus neoformans lysis via adenylate kinase release; C. neoformans lysis, adenylate kinase release luminescence, 4 h; normalised: neutral wells 0, clomiphene wells 100; 0.2% of 360,000 active; lysis activity, % at 15 µM;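 active means mean lysis activity across replicates of at least 80%, whatever share of replicates individually reach that level; inactive means mean lysis activity below 80%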
#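 Test system: log-phase Cryptococcus neoformans yeast cells; Quantity: yeast cell density of 5 × 10^6 cells/mL; Buffer or medium: YPD; Doses: single compound concentration per well; Timing: 4 h at 37 °C static, read 1 h later; Measured by: AK luminescence; Read-out basis: lysis from increased AK signal; Control set: Clomiphene as positive control.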
# ERp5 inh – inhibitors of human ERp5. inhibition, % at 9.99 µM. AID 651711. 0.05% of 350,000 active. ERp5 insulin aggregation, absorbance 650 nm, 90 min. Q15084;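 active means mean replicate inhibition above about 25%, with every replicate also reaching it, limit read from the data, passing the limit was not always enough; inconclusive means only one of those two criteria met; inactive means neither criterion met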
# F508del corr – CFTR F508del correction in bronchial cells | CFBE cells, YFP halide quenching; stimulated with forskolin plus potentiator P3; % fluorescence drop versus neutral controls | activity (quench increase), % at 7.58 µM | 0.36% of 350,000 active | AID 720511;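 active means mean added fluorescence quench of at least 8% versus neutral control, with both replicates also reaching 8%; inconclusive means only one of the mean or replicate conditions met; inactive means mean below 8% and not both replicates reaching 8%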;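 further: cells transiently co-express mutant CFTR-F508del with the halide-sensitive YFP; corrector assay measuring rescue of mutant channel to the surface after 24 h compound exposure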
# DENV2 CPE rescue – inhibitors of DENV2 cytopathic effect; DENV2-infected cells, cytopathic effect rescue, plate reader; CPE inhibition, % at 9.99 µM; 1.7% of 350,000 active; in the data active means CPE inhibition above about 20%, passing the limit was not always enough; inconclusive means no clear call, values can overlap the other calls; tested in BHK-21 cells;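 further: 0% = median of neutral control wells and 100% = median of positive control wells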
# Statin myotox sup – suppression of simvastatin myotoxicity | 0.78% of 330,000 active | C2C12 myotubes + simvastatin, ATP luminescence, 48 h; scaled: DMSO 0, geranylgeraniol control 100 | rescue of ATP level, % at 7.49 µM;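 active means mean ATP rescue above about 67%, or every replicate alone reaching that limit, limit read from the data, passing the limit was not always enough; inconclusive means no clear call, values can overlap the other calls; inactive means mean under the limit and some replicate under it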;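 further: myotubes were challenged with 10 µM simvastatin during compound exposure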
# PDI turbidity – inhibitors of human protein disulfide isomerase. inhibition, % at 10 µM. 0.052% of 350,000 active. P07237. AID 588391. PDI insulin aggregation turbidity, A650, 90 min;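 active means mean inhibition across replicates of 30% or more, whatever share of single replicates reach that level; inconclusive means mean inhibition below 30% while every single replicate reaches 30%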
# Target sequence (P07237 whole entry, looked up): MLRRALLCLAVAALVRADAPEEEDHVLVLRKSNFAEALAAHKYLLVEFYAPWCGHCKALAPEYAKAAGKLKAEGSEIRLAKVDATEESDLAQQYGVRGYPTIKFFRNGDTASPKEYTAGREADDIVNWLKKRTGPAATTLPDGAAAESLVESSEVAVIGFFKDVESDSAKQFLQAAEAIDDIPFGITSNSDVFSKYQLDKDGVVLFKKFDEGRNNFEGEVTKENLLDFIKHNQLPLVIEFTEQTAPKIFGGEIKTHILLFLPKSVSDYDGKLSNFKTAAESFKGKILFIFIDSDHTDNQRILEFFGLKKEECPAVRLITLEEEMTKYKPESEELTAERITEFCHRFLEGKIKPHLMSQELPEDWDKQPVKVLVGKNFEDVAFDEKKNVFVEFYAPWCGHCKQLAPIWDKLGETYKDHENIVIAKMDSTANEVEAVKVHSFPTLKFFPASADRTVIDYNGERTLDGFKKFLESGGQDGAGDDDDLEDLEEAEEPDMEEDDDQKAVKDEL
# Numbers without * were called inactive; ? = inconclusive; nt = not tested or not shown.
SMILES,Cneo AK release,ERp5 inh,F508del corr,DENV2 CPE rescue,Statin myotox sup,PDI turbidity
CCC(C)(C)NC(=O)CN(C(=O)CNS(=O)(=O)c1ccccc1)c1ccccc1,4,nt,nt,nt,101*,-14
CC(C)N(Cc1cc2ccccc2[nH]c1=O)C(=O)c1cccnc1,nt,nt,nt,nt,88*,2
CO[C@@H](CN(C)Cc1cc(F)ccc1F)[C@H](C)CN([C@@H](C)CO)S(=O)(=O)c1ccc(Cl)cc1,13,0,-2,-4,-5,nt
O=c1c(O)c(-c2cccs2)oc2ccc(Cl)cc12,-3,-9,53*,-3,2,-10
CC(C)NC(=O)N(C)C[C@H]1Oc2ncc(C#CCc3ccccc3)cc2C(=O)N([C@H](C)CO)C[C@@H]1C,1,-3,4,14,-17,nt
COc1ccc(NC(=O)C2CCCN2c2ccc(OC)c(OC)c2)cc1OC (stereo not given),2,nt,nt,nt,80*,1
CCOC(=O)OC[C@@H]1[C@@H]2NC(=O)N(C)[C@@]1(CO)Oc1ccccc12,3,5,-2,2,nt,nt
O=C(CCCCC(=O)NN=Cc1ccccc1O)NN=Cc1ccccc1O,1,-4,1,4,106*,13
C[C@H](CO)N1C[C@H](C)[C@H](CN(C)C(=O)Nc2ccc3c(c2)OCO3)Oc2c(NC(=O)c3ccncc3)cccc2C1=O,-11,-7,1,15,-9,nt
CO[C@@H]1CN(C)C(=O)c2ccc(NC(=O)c3ccccc3)cc2OC[C@H](C)N(C(=O)CN(C)C)C[C@@H]1C,0,3,0,34*,6,nt
Cc1ccc(S(=O)(=O)N(C)C[C@@H]2Oc3ncc(Br)cc3C(=O)N([C@@H](C)CO)C[C@H]2C)cc1,91*,-5,2,nt,9,nt
COc1ccc(CN(C)C[C@H]2Oc3ccc(NS(=O)(=O)c4ccc(C)cc4)cc3C(=O)N([C@@H](C)CO)C[C@@H]2C)cc1,-1,3,4,?,22,nt
CCN(CC(=O)Nc1cc(Cl)ccc1C)C(=O)c1ccc2c(c1)NC(=O)C(C)S2 (stereo not given),2,0,0,50*,-6,-6
COC(=O)c1ccc(CS(=O)(=O)c2ccc(F)cc2)o1,10,-1,9.5*,9,9,-8
CN(C)/C=C1\C=C2C(=O)c3ccccc3N2C1=O,nt,-9,32*,-3,10,-3
C[C@@H]1CN([C@@H](C)CO)C(=O)c2cc(-c3ccc(F)cc3)cnc2O[C@@H]1CN(C)C(=O)c1ccc(F)cc1,27,0,-1,10,8,nt
Nc1c(C(=O)c2ccccc2)sc2nsc(SCCN3CCCC3)c12,2,5,-5,57*,-34,-4
C[C@H]1CN([C@@H](C)CO)C(=O)Cc2cc(NS(=O)(=O)c3ccccc3)ccc2O[C@@H]1CN(C)Cc1ccc(-c2ccccc2)cc1,2,0,-2,40*,3,nt
CCOC(=O)C1=CN(CC)S(=O)(=O)NC1c1ccc(C(F)(F)F)cc1 (stereo not given),-2,-3,2,3,6,-2
CCCNC(=O)Nc1ccc2c(c1)OC[C@H](C)N(C(=O)CC)C[C@@H](C)[C@@H](OC)CN(C)C2=O,41,1,0,4,-1,nt
COc1cccc(S(=O)(=O)N[C@H]2C=C[C@@H](CC(=O)NC3CCC3)O[C@H]2CO)c1,0,2,-1,2,-4,nt
COc1ccc2c3c(n(C)c2c1)[C@@H](CO)N(C)CC31CCN(CC2CC2)CC1,nt,nt,-3,48*,nt,nt
Cc1ccc(-c2nc(NCCN(C)C)c3ccccc3n2)cc1,-1,-1,7,6,10,1
COc1ccc2c3c(n(C)c2c1)[C@@H](CO)NCC31CCN(S(=O)(=O)c2cccc(C)c2)CC1,nt,-4,3,39*,nt,nt
COC(=O)CNc1cc(S(=O)(=O)N2CCCCC2)ccc1Oc1ccc(C(=O)OC)cc1,3,2,8.7*,?,19,3
SMILES,Cneo AK release,ERp5 inh,F508del corr,DENV2 CPE rescue,Statin myotox sup,PDI turbidity
CCCNC(=O)N(C)C[C@H]1Oc2ncc(-c3ccc(OC)cc3)cc2C(=O)N([C@@H](C)CO)C[C@H]1C,-3,-8,-2,-7,6,nt
C[C@H](CO)N1C[C@H](C)[C@H](CN(C)C(=O)C2CCC2)Oc2ncc(C3=CCCC3)cc2C1=O,3,1,1,30*,7,nt
O=C(Nc1nnc([C@H]2C[C@H](O)[C@@H](CO)O2)s1)c1ccccc1F,1,2,-2,29*,-12,4
CCC(=O)Nc1ccc2c(c1)C(=O)N(C)C[C@@H](OC)[C@@H](C)CN(C(=O)c1ccncc1)[C@H](C)CO2,-1,1,2,3,-1,nt
CN(C[C@@H]1[C@@H](c2ccccc2)[C@H](CO)N1C(=O)C1CC1)C(=O)c1ccccn1,2,nt,1,54*,-2,nt
C[C@H](CO)N1C[C@H](C)[C@H](CN(C)C(=O)c2ccncc2)Oc2cc(-c3cccc(C#N)c3)ccc2S1(=O)=O,-1,3,1,1,-17,nt
Cc1ccnc2c(N3C(=O)C4C5C=CC(C5)C4C3=O)cccc12 (stereo not given),-1,nt,nt,nt,121*,-5
C[C@H](CO)N1C[C@H](C)[C@H](CN(C)C(=O)NC2CCCC2)Oc2cc(/C=C/c3ccccc3)ccc2S1(=O)=O,6,-2,2,-3,11,nt
CN1c2ccc(-c3ccccc3)cc2[C@@H]2[C@@H](CCN2C(=O)NC2CCCCC2)[C@@H]1CO,nt,0,0,-6,nt,nt
C[C@H](CO)N1C[C@H](C)[C@@H](CN(C)Cc2ccccc2)Oc2ccc(N(C)C)cc2CC1=O,1,1,1,6,41,nt
Nc1ccccc1SCC(=O)N1CCc2ccccc21,0,nt,nt,nt,11,-6
CCCNC(=O)Nc1ccc2c(c1)C(=O)N(C)C[C@H](OC)[C@H](C)CN(C(=O)CC)[C@H](C)CO2,2,nt,2,nt,1,nt
COc1ccccc1NC(=O)N[C@@H]1CC[C@H](CCNS(=O)(=O)c2ccc(F)cc2)O[C@@H]1CO,1,1,0,12,1,nt
C[C@H]1CN([C@@H](C)CO)C(=O)c2cc(C#CC3CC3)cnc2O[C@H]1CN(C)Cc1cccc(C(=O)O)c1,2,3,-2,-4,-6,nt
O=C(Nc1cc(F)ccc1F)N1CC(=O)N2[C@@H](CO)[C@@H](c3ccc(-c4cccnc4)cc3)[C@@H]2C1,nt,-3,1,23*,nt,nt
CO[C@@H]1CN(C)C(=O)c2cc(NC(=O)Nc3ccccc3)ccc2OC[C@@H](C)N(C(=O)CN(C)C)C[C@H]1C,8,3,0,-6,-16,nt
CCC(=O)Nc1ccc2c(c1)C(=O)N(C)C[C@@H](OC)[C@H](C)CN(C(C)=O)[C@@H](C)CO2,nt,1,1,29*,nt,nt
Cc1ccc(-n2ncc3c(=O)[nH]c(SCC(=O)N4CCCC4)nc32)cc1C,1,0,1,63*,3,5
C[C@H]1CN([C@@H](C)CO)C(=O)c2cccc(NC(=O)NC3CCCCC3)c2O[C@H]1CN(C)S(=O)(=O)c1ccc(F)cc1,nt,nt,1,nt,-4,nt
Cc1cccc(NC(=S)N/N=C/c2cccc(O)c2)c1C,0,-2,11*,1,nt,2
CN1/C(=C\C=C2/SC(=S)N(CC(=O)O)C2=O)C(C)(C)c2ccccc21,nt,-5,16*,-1,nt,13
